Laboratory results published in ChEMBL document CHEMBL4610031, “Design, synthesis and biological evaluation of Proteolysis Targeting Chimeras (PROTACs) as a BTK degraders with improved pharmacokinetic properties” (Bioorg Med Chem Lett, 2020).

What was measured:
[1] = target: T1, Protein cereblon/Tyrosine-protein kinase BTK (Homo sapiens, UniProt Q06187+Q96SW2); experiment: Protac activity at CRBN/BTK in human NAMALWA cells assessed as induction of BTK protein degradation incubated for 24 hrs by immunoblotting method; type: cell-based; details: namalva
Method in brief: (§1)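 NAMALWA cells were grown in RPMI 1640 with 10% FBS, streptomycin and penicillin at 37 °C, 5% CO2. 2 × 10^6 cells per concentration were treated 24 h, rinsed in cold PBS, and lysed in Tris pH 8.0/deoxycholate/Triton X-100 with protease and phosphatase inhibitors.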
Target sequence in this assay (Q06187 whole entry): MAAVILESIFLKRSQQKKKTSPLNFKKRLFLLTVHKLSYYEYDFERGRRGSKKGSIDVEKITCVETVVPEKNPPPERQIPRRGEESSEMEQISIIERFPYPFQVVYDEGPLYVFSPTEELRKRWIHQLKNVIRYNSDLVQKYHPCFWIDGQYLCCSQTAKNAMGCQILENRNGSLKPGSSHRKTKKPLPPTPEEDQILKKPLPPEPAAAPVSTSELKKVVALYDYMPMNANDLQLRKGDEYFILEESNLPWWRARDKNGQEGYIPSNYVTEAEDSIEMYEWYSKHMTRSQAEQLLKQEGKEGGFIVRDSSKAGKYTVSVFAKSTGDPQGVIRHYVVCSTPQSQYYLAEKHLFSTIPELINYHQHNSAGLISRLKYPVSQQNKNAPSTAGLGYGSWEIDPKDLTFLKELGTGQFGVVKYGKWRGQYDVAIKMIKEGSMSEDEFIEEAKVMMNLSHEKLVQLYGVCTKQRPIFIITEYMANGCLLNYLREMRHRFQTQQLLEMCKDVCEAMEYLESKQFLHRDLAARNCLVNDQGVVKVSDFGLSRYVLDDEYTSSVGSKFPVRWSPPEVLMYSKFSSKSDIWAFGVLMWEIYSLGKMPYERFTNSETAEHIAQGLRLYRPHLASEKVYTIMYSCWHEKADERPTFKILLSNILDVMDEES
Target sequence in this assay (Q96SW2 whole entry): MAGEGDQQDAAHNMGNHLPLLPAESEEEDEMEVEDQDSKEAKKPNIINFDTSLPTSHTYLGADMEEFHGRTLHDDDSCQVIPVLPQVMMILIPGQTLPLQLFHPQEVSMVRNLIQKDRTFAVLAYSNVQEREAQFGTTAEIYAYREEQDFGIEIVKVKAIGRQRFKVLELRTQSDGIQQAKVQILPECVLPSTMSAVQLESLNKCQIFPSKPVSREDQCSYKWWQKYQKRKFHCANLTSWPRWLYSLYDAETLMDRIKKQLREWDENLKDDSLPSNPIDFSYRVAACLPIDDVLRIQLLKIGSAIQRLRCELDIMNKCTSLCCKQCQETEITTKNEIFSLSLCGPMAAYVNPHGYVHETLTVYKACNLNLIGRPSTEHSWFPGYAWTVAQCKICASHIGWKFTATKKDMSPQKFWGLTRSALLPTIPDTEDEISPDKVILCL

[2] = AUClast in mouse at 1 mg/kg, iv; type: ADME, organism-based; set-up: dose 1 mg/kg, time 0 - last, route intravenous; details: in vivo
[3] = Tmax in mouse at 1 mg/kg, iv; type: ADME, organism-based; details: in vivo
[4] = target: T1, Protein cereblon/Tyrosine-protein kinase BTK; experiment: Protac activity at CRBN/BTK in human NAMALWA cells assessed as induction of BTK protein degradation incubated for 24 hrs by immunoblotting method relative to control; type: cell-based; details: NAMALVA; method in brief: as §1
Target sequence in this assay (Q06187 2-659 limits assumed): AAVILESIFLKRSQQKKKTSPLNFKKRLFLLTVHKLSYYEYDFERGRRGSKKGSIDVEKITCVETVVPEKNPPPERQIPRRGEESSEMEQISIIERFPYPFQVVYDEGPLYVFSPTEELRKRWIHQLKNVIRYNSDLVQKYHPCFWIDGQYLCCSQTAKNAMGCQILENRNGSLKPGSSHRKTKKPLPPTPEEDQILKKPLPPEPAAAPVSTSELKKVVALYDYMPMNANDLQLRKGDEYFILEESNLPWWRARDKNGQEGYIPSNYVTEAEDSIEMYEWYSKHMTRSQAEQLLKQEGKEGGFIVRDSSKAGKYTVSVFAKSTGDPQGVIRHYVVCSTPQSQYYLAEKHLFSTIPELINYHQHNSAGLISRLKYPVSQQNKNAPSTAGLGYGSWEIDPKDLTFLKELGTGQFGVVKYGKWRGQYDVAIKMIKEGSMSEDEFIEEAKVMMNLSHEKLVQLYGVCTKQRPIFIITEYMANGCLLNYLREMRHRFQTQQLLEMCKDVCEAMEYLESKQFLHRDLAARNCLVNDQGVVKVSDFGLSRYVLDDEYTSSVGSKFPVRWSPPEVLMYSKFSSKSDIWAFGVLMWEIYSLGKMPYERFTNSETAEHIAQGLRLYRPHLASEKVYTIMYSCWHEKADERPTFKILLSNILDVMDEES
Target sequence in this assay (Q96SW2 whole entry partner): as the sequence (Q96SW2 whole entry) above

[5] = target: T2, von Hippel-Lindau disease tumor suppressor/Tyrosine-protein kinase BTK (Homo sapiens, UniProt Q06187+P40337); experiment: Protac activity at VHL/BTK in human NAMALWA cells assessed as induction of BTK protein degradation incubated for 24 hrs by immunoblotting method relative to control; type: cell-based; details: NAMALVA; method in brief: as §1
Target sequence in this assay (P40337 whole entry partner): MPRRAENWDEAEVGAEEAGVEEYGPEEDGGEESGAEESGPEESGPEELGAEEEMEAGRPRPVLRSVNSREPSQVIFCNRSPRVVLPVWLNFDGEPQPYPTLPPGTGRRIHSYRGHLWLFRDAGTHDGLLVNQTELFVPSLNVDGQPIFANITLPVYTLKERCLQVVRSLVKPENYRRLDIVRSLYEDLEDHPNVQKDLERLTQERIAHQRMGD
Target sequence in this assay (Q06187 2-659 limits assumed): as the sequence (Q06187 2-659 limits assumed) above

[6] = target: T2, von Hippel-Lindau disease tumor suppressor/Tyrosine-protein kinase BTK; experiment: Protac activity at VHL/BTK in human NAMALWA cells assessed as induction of BTK protein degradation incubated for 24 hrs by immunoblotting method; type: cell-based; details: namalva; method in brief: as §1
Target sequence in this assay (Q06187 whole entry): as the sequence (Q06187 whole entry) above
Target sequence in this assay (P40337 whole entry): as the sequence (P40337 whole entry partner) above

DC50 [1] [nM] | AUClast [2] [ng·h/mL] | Tmax [3] [min] | Emax [4] [%] | Emax [5] [%] | DC50 [6] [nM] | SMILES
6.2 | 10.2 | 1.98 | 99 |  |  | Nc1ncnc2c1c(-c1ccc(Oc3ccccc3)cc1)nn2C1CCN(CCOCCOCC(=O)Nc2ccc3c(c2)C(=O)N(C2CCC(=O)NC2=O)C3=O)CC1 (configuration not stated)
8.3 | 166 | 1.98 | 91 |  |  | Nc1ncnc2c1c(-c1ccc(Oc3ccccc3)cc1)nn2C1CCN(CCOCCOCCOc2ccc3c(c2)C(=O)N(C2CCC(=O)NC2=O)C3=O)CC1 (configuration not stated)
7.9 | 405 | 1.98 | 95 |  |  | Nc1ncnc2c1c(-c1ccc(Oc3ccccc3)cc1)nn2C1CCN(CCOCCOCCOc2ccc3c(c2)CN(C2CCC(=O)NC2=O)C3=O)CC1 (configuration not stated)

More lines, now with the values behind:

SMILES | DC50 [1] [nM] | AUClast [2] [ng·h/mL] | Tmax [3] [min] | Emax [4] [%] | Emax [5] [%] | DC50 [6] [nM]
Cc1ncsc1-c1ccc(CNC(=O)[C@@H]2C[C@@H](O)CN2C(=O)[C@H](C(C)C)N2Cc3ccccc3C2=O)c(OCCCCOCCCCN2CCC(n3nc(-c4ccc(Oc5ccccc5)cc4)c4c(N)ncnc43)CC2)c1 |  |  |  |  | 50 | 162
Cc1ncsc1-c1ccc(CNC(=O)[C@@H]2C[C@@H](O)CN2C(=O)[C@H](C(C)C)N2Cc3ccccc3C2=O)c(OCCCOCCC(=O)N2CCC(n3nc(-c4ccc(Oc5ccccc5)cc4)c4c(N)ncnc43)CC2)c1 |  |  |  |  |  | > 1000
Cc1ncsc1-c1ccc(CNC(=O)[C@@H]2C[C@@H](O)CN2C(=O)[C@@H](NC(=O)COCCOCCN2CCC(n3nc(-c4ccc(Oc5ccccc5)cc4)c4c(N)ncnc43)CC2)C(C)(C)C)cc1 |  |  |  |  | 49 | 374
